According to ChEMBL document CHEMBL1156777, “Synthesis and antiprotozoal activity of cationic 1,4-diphenyl-1H-1,2,3-triazoles” (J Med Chem, 2010):
Calls of active or inactive are those of the source. No cut-off for these calls is given here.

What was measured:
Plasmodium falciparum = test: Antiplasmodial activity against chloroquine-resistant Plasmodium falciparum K1 infected in human erythrocytes after 48 hrs assessed as [3H]hypoxanthine incorporation by liquid scintillation counting; assay type: functional, organism-based
[1] = Selectivity index, ratio of IC50 for rat L6 cells to IC50 for Leishmania donovani MHOM/SD/62/1S-CL2D; assay type: toxicity, cell-based; conditions: read-out: Ratio IC50
Method in brief: (§1)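 Each index is L6 IC50 divided by parasite IC50. L6 values are from the 70 h resazurin assay. T. b. rhodesiense STIB900 values are from the 70 h resazurin assay. P. falciparum K1 values are from erythrocytic-stage [³H]-hypoxanthine incorporation: 48 h drug exposure, then 24 h with label. L. donovani values are from the 72 h axenic amastigote CellTiter assay.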

[2] = Selectivity index, ratio of IC50 for rat L6 cells to IC50 for Trypanosoma brucei rhodesiense STIB900; assay type: toxicity, cell-based; conditions: read-out: Ratio IC50; method in brief: as §1
[3] = system: Trypanosoma brucei rhodesiense; test: Antitrypanosomal activity against Trypanosoma brucei rhodesiense STIB900 infected in NMRI mouse assessed as mean parasitemia relaps day at 5 mg/kg, ip; assay type: functional; conditions: route intraperitoneal
Method in brief: (§2)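 Female NMRI mice infected ip with 2 × 10⁴ STIB900 bloodstream forms. Groups of four dosed ip daily on days 3–6 postinfection; compounds in DMSO diluted with water to 10% final DMSO. Untreated infected controls. Tail-blood parasitaemia checked on days 7 and 10, twice weekly to day 30, then weekly to day 60. Relapse day recorded for mean relapse day; cure means parasite-free survival to day 60.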

L6 = test: Cytotoxicity against rat L6 cells after 70 hrs by alamar blue assay; assay type: cell-based; conditions: L6, 70 h
Method in brief: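 Cells were exposed to serial dilutions for 70 h at 37 °C, 5% CO₂, then given resazurin for 2–3 h. IC50 came from sigmoidal curves; two independent runs in duplicate. Top concentration was 90 μg/mL, converted to μM by molecular weight.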

[4] = Selectivity index, ratio of IC50 for rat L6 cells to IC50 for Plasmodium falciparum K1; assay type: toxicity, cell-based; conditions: read-out: Ratio IC50; method in brief: as §1
[5] = system: Trypanosoma brucei rhodesiense; test: Antitrypanosomal activity against Trypanosoma brucei rhodesiense STIB900 after 70 hrs by alamar blue assay; assay type: functional, organism-based; conditions: STIB900, 70 h
Leishmania donovani = test: Antileishmanial activity against Leishmania donovani MHOM/SD/62/1S-CL2D; assay type: functional, organism-based
Method in brief: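 Axenic amastigotes (MHOM/SD/62/1S-CL2_D) adapted from promastigotes and grown in amastigote medium at 37 °C. 6 × 10⁴ parasites per well were exposed to 2-fold serial dilutions for 72 h at 37 °C in humidified 5% CO₂. Growth was read with tetrazolium CellTiter reagent as absorbance at 490 nm. IC50 came from a four-parameter dose–response fit; duplicate determinations were averaged.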

Mus musculus [6] = test: Toxicity in NMRI mouse infected with Trypanosoma brucei rhodesiense STIB900 assessed as survival at 5 mg/kg, ip after administered for 4 consecutive days from day 3 postinfection measured after 7 to 30 days; assay type: organism-based; design: dose 5 mg/kg, route intraperitoneal; conditions: in vivo; method in brief: as §2
Plasmodium berghei = test: Antiplasmodial activity against Plasmodium berghei infected in mice (Mus musculus) assessed as inhibition of parasitaemia at 30 mg/kg, subcutaneous for 4 days; assay type: functional, organism-based; design: dose 30 mg/kg
Method in brief: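 P. berghei mouse model. Compound was given subcutaneously at 30 mg/kg daily for four days. The read-out was blood parasite count. For in vivo use, compounds were dissolved in DMSO and diluted with distilled water to 10% DMSO final.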

Mus musculus [7] = test: Toxicity in NMRI mouse infected with Trypanosoma brucei rhodesiense STIB900 assessed as survival at 2 mg/kg, ip after administered for 4 consecutive days from day 3 postinfection measured after 7 to 30 days; assay type: organism-based; design: dose 2 mg/kg, route intraperitoneal; conditions: in vivo; method in brief: as §2
Mus musculus [8] = test: Toxicity in NMRI mouse infected with Trypanosoma brucei rhodesiense STIB900 assessed as survival at 8 mg/kg, ip after administered for 4 consecutive days from day 3 postinfection measured after 7 to 30 days; assay type: organism-based; design: dose 8 mg/kg, route intraperitoneal; conditions: in vivo; method in brief: as §2
[9] = system: Trypanosoma brucei rhodesiense; test: Antitrypanosomal activity against Trypanosoma brucei rhodesiense STIB900 infected in NMRI mouse assessed as mean parasitemia relaps day at 1 mg/kg, ip; assay type: functional; conditions: route intraperitoneal; method in brief: as §2
[10] = system: Trypanosoma brucei rhodesiense; test: Antitrypanosomal activity against Trypanosoma brucei rhodesiense STIB900 infected in NMRI mouse assessed as mean parasitemia relaps day at 10 mg/kg, ip; assay type: functional; conditions: route intraperitoneal
Method in brief: (§3)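 Single-dose ip regimen at 10 mg/kg in female NMRI mice infected ip with 2 × 10⁴ STIB900 bloodstream forms, four mice per group. Dosing solution was DMSO diluted with water to 10% final DMSO. Tail-blood parasitaemia followed to day 60 postinfection, with relapse day recorded; untreated infected controls.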

Mus musculus [11] = test: Toxicity in NMRI mouse infected with Trypanosoma brucei rhodesiense STIB900 assessed as survival at 1 mg/kg, ip after administered for 4 consecutive days from day 3 postinfection measured after 7 to 30 days; assay type: organism-based; design: dose 1 mg/kg, route intraperitoneal; conditions: in vivo; method in brief: as §2
Mus musculus [12] = test: Toxicity in NMRI mouse infected with Trypanosoma brucei rhodesiense STIB900 assessed as survival at 10 mg/kg, ip after administered 1 day postinfection measured after 7 to 30 days; assay type: organism-based; design: dose 10 mg/kg, route intraperitoneal; conditions: in vivo; method in brief: as §3

SMILES	IC50 (Plasmodium falciparum) [nM]	selectivity ratio [1]	selectivity ratio [2]	Activity [3] [days]	IC50 (L6) [µM]	selectivity ratio [4]	IC50 [5] [nM]	IC50 (Leishmania donovani) [µM]	Activity (Mus musculus [6])	Activity (Plasmodium berghei)	Activity (Mus musculus [7])	Activity (Mus musculus [8])	Activity [9] [days]	Activity [10] [days]	Activity (Mus musculus [11])	Activity (Mus musculus [12])
CC(C)NC(=N)c1ccc(-c2cn(-c3ccc(C(=N)NC(C)C)cc3)nn2)cc1.Cl.Cl	5	> 7	> 910	8	> 183	> 36600	201	25								
COc1cc(C(=N)N)ccc1-n1cc(-c2ccc(C(=N)N)cc2)nn1.Cl.Cl	9		> 4820	34	> 183	> 20300	38	> 40	Toxic							
Cl.Cl.Oc1cc(C2=NCCN2)ccc1-c1cn(-c2ccc(C3=NCCN3)cc2)nn1	0.6	> 8	> 5000	10	> 190	> 317000	38	24	Toxic	inactive						
CC(C)NC(=N)c1ccc(-n2cc(-c3cc(C(=N)NC(C)C)ccc3O)nn2)cc1.Cl	28		> 1540	28.75	> 179	> 6390	116	> 100	Toxic							
COc1cc(C(=N)N)ccc1-n1cc(-c2cccc(C(=N)N)c2)nn1.Cl.Cl	25	> 6	> 17500	13	> 192	> 7680	11	33	Toxic							
Nc1nc(N)nc(Nc2ccc([As]3SCC(CO)S3)cc2)n1 (configuration not stated) [MELARSOPROL]											Non-toxic	Non-toxic	20			
COc1cc(C(=N)N)ccc1-c1cn(-c2ccc(C(=N)N)cc2)nn1.Cl.Cl	2	5	1920	60	59.4	29700	31	13								
COc1cc(C(=N)N)ccc1-c1cn(-c2cccc(C(=N)N)c2)nn1.Cl.Cl	7	15	32800		164	23400	5	11	Non-toxic				9.5	23.5	Toxic	Toxic
Cl.Cl.N=C(N)c1cccc(-c2cn(-c3ccc(C(=N)N)cc3O)nn2)c1			> 1190	14	> 209	> 1190	175	> 100	Toxic							
Cl.Cl.N=C(N)c1ccc(-c2cn(-c3cccc(C(=N)N)c3)nn2)cc1	4	5	14300	18	86	21500	6	17								
Cl.Cl.N=C(N)c1ccc(-n2cc(-c3ccc(C(=N)N)cc3O)nn2)cc1	2	11	3080		49.3	24600	16	4.3	Non-toxic							
COc1ccc(C(=N)N)cc1-c1cn(-c2ccc(C(=N)N)cc2)nn1.Cl.Cl	7	> 46	> 24800	15.5	> 198	> 28300	8	4.3								
Cl.Cl.N=C(N)c1cccc(-c2cn(-c3cccc(C(=N)N)c3)nn2)c1	21	5	2640	10	219	10400	83	48	Toxic							
Cl.Cl.N=C(N)c1cccc(-n2cc(-c3ccc(C(=N)N)cc3O)nn2)c1	7	> 26	> 26200	39	> 210	> 30000	8	8								
COc1ccc(C2=NCCN2)cc1-c1cn(-c2cccc(C3=NCCN3)c2)nn1.Cl.Cl	14	> 36	> 29300		> 176	> 12600	6	4.9	Non-toxic				12	14	Toxic	
COc1ccc(C2=NCCN2)cc1-c1cn(-c2ccc(C3=NCCN3)cc2)nn1.Cl.Cl	10		> 8950	26	> 188	> 18800	21	> 100	Toxic							
Cl.Cl.N=C(N)c1ccc(-n2cc(-c3cccc(C(=N)N)c3)nn2)cc1	3	< 1	1080	17.33	8.6	2870	8	12								
COc1ccc(C(=N)N)cc1-n1cc(-c2ccc(C(=N)N)cc2)nn1.Cl.Cl	17	> 6	> 12600	23	> 201	> 11800	16	31								
Cl.Cl.N=C(N)c1ccc(-n2cc(-c3cc(C(=N)N)ccc3O)nn2)cc1	22		> 36500		> 219	> 9960	6	> 50	Non-toxic							
Cl.Cl.Oc1ccc(C2=NCCN2)cc1-c1cn(-c2ccc(C3=NCCN3)cc2)nn1	9	> 4	> 4420	10.75	> 190	> 21100	43	43	Toxic							
COc1ccc(C(=N)N)cc1-n1cc(-c2cccc(C(=N)N)c2)nn1.Cl.Cl	28		> 4770	17	> 224	> 8000	47	> 100	Toxic							
Cl.Cl.N=C(N)c1cccc(-n2cc(-c3cc(C(=N)N)ccc3O)nn2)c1	36	> 7	> 782	14.75	> 136	> 3780	174	20	Toxic							
CC(C)NC(=N)c1ccc(-n2cc(-c3ccc(C(=N)NC(C)C)cc3O)nn2)cc1.Cl.Cl	7		> 4860		> 180	> 25700	37	> 50	Non-toxic							
Cl.Cl.c1cc(-c2cn(-c3ccc(C4=NCCN4)cc3)nn2)ccc1C1=NCCN1	2		1910	8	101	50500	53	> 100	Toxic							
